Screens: PubChem, several laboratories
Rows were chosen to be rich in hits. Some 8.9% of all compounds tested hit in one or more screens of this group.
HSV replic up: enhancers of HSV replication in host cells, fold increase, host cell viability | maximum fold increase | AID 1956, 2009 | HSV replication augmentation in cells | 0.005% of 220,000 active; in the data active = maximum fold increase above about 1.5; tested in PC3 cells
bCat nuc transl: modulators of beta-catenin nuclear translocation, primary screen, imaging, HeLa cells, immunofluorescence, high-content; 0.3% of 190,000 active; AID 1665, 2009; nuclear translocation activity, % at 5 µM;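 active = nuclear translocation activity above 50% at 5 µM, with a well cell count of 50 or more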;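 also: per-cell ratio of nuclear to cytoplasmic median beta-catenin stain intensity; plate controls were DMSO negative control for no effect and GSK-3 inhibitor IX positive control for full effect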
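Test system: human HeLa cells, native beta-catenin. Compound dosing: 5 µM primary single dose, 0.1% DMSO, 0.02–20 µM confirmation series. Incubation: compound exposure 24 h at 37°C. Detection: beta-catenin immunostaining with DAPI counterstain, 20x imaging, 6 fields/well. Read-out basis: Nuclear/cytoplasmic beta-catenin signal ratio, % activation.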
MT stabilize HCS: microtubule stabilizers in HeLa cells, primary screen, imaging, high-content imaging | AID 2205, 2009 | % tubulin-high responders, % at 10 µM | 0.83% of 200,000 active | HeLa tubulin immunostaining HCS, 24 h; share of cells brighter than vehicle mean+2SD;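 active = plate Z-score above 3 for both tubulin-high and condensed-nucleus cell shares, with cell loss under 80%, at 10 µM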;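 also: anti alpha tubulin signal scored within the nucleus-defined area of each cell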
Lmaj promast: Leishmania major promastigote growth inhibition, primary screen; 9% of 200,000 active; inhibition, % at 10 µM; AID 1063, 2008; Leishmania major promastigotes, resazurin fluorescence viability; in the data active = inhibition above about 50%;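 also: promastigotes grown with compound for 44 hours at 28 °C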
Dynein transport: inhibitors of GR-EGFP nuclear translocation, primary screen, dynein cargo transport inhibitor project, imaging, high-content, 3617.4 mouse cells; test concentration mostly 20 µM; stimulated with dexamethasone, 1 µM; hits give low values; z-score, hits read low; 0.47% of 220,000 active; AID 1381, 2008;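 active = plate z-score of nuclear minus cytoplasmic receptor signal below a set negative limit, without overly bright fluorescence or cell loss, cut at about -3.5 in these data, passing the limit was not always enough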;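 also: z-score of nuclear minus cytoplasmic ring GR-EGFP intensity difference per well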
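Buffer or medium: Induction medium lacking tetracycline, stripped serum | Also added: Dexamethasone agonist, 1.0 µM final, for 30 min | Timing: 48 h induction, 1 h compound, 30 min dex at 37 °C | Detection: Formaldehyde fixation, Hoechst nuclear stain, 10x automated fluorescence imaging | Measure: Nuclear versus cytoplasmic GR-EGFP signal, averaged per well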
The depositor's hits bear a star; i = inactive; ? = inconclusive; . = no result given.

SMILES	HSV replic up	bCat nuc transl	MT stabilize HCS	Lmaj promast	Dynein transport
O=C(c1ccc(S(=O)(=O)Cc2ccccc2F)c([N+](=O)[O-])c1)N1CCCCCC1	i	5	5	15	-0.74
COc1ccc(-n2cc(-c3ccccc3)[n+]3c2CCCCC3)cc1	i	-1	3	100*	-0.67
CCN1CCN(c2cc(C(C)C)nc3c(-c4ccccc4)c(C)nn23)CC1	i	1	.	.	2.9
COc1ccc(N(CC(=O)NCCC2=CCCCC2)S(=O)(=O)c2ccccc2)cc1OC	i	0	5	73*	-0.45
Cc1ccc(NC(NC(=O)c2cccs2)C(Cl)(Cl)Cl)cc1 (centres undefined)	i	1	2	71*	-0.68
Cc1ccc(NS(=O)(=O)c2cccc(C(=O)N/N=C/c3c(C)nn(-c4ccccc4)c3N3CCCC3)c2)c(C)c1	i	-1	2	64*	0.19
COc1ccc(C(=O)C[n+]2ccc3c(c2)nc(-c2ccccc2)n3C)cc1	i	-2	4	68*	0.3
COc1cccc(/C=N/Nc2ncnc3c2ncn3Cc2ccccc2)c1O	i	1	2	88*	0.49
Cc1cc(C(=O)CSc2nc(N)cc(N)n2)c(C)n1-c1cccc(C(F)(F)F)c1	i	.	1	82*	-1
COc1ccccc1NC(=O)Cn1c(=O)n(-c2ccccc2)c(=O)c2oc3ccccc3c21	i	-2	2	-3	-0.62
O=C(NN=C1CCC(c2ccccc2)CC1)c1ccccc1-n1cccc1 (centres undefined)	i	-1	2	-6	-1.1
O=C1/C(=C\c2cccs2)SC(=S)N1C1CCS(=O)(=O)C1 (centres undefined)	i	0	2	77*	0.2
CCOCCCNC(=O)c1c[nH]c2cc(OC)ccc2c1=O	i	1	3	-1	1.2
O=C1/C(=C/c2ccncc2)CCC/C1=C\c1ccncc1	i	.	31*	101*	-7*
Cc1ccc([N+](=O)[O-])cc1N	i	4	3	-2	-0.27
CCCC(C(=O)O)N1C(=O)/C(=C/c2cccn2C)SC1=S (centres undefined)	?	1	4	-4	0.79
O=C(c1ccc(CN2CCOCC2)cc1)N1CCN(c2cccc(Cl)c2)CC1	i	7	2	0	-0.7
COc1ccc(C(=O)N2CCC(C(=O)Nc3ccccc3C)CC2)cc1OC	i	-1	1	-5	0.21
O=C(N/N=C/c1ccccn1)c1cc(-c2cccc3ccccc23)n[nH]1	i	-3	5	73*	1.5
Cc1sc2nc(CSc3ccccc3)nc(N3CCOCC3)c2c1C	i	.	1	82*	0.87
COc1ccc(Cn2c(=S)[nH]c3ccccc32)cc1	i	0	3	-1	0.45
Cc1cccc(NC(=O)/C=C/c2ccc([N+](=O)[O-])s2)c1	.	14	25	100*	1.2
COc1ccc(C(=O)N2CCc3cc(OC)c(OC)cc3C2)cc1OC	i	-2	3	0	-0.36
COc1ccc(Br)cc1CN(C)CC(=O)NCCc1ccccc1	i	0	2	1	-0.48
Cc1cc(C)nc(/N=C(\N)N(Cc2ccccc2)Cc2ccccc2)n1	i	0	3	90*	-1.2
SMILES	HSV replic up	bCat nuc transl	MT stabilize HCS	Lmaj promast	Dynein transport
Cc1ccc(N/C=C2\C(=O)N(c3ccc(F)cc3F)C(c3cccnc3)S2(=O)=O)cc1 (centres undefined)	i	0	.	.	-0.13
COc1ccc(-n2cc(CNCCCn3ccnc3)c(-c3ccccc3Cl)n2)cc1	i	2	2	100*	1.2
N#Cc1cccc(C(c2nnnn2CCc2ccccc2)N2CCN(C3CCCCC3)CC2)c1 (centres undefined)	i	-3	4	81*	-1
CN1C(=O)CSc2ccc(NC(=O)NCc3ccco3)cc21	i	-3	2	-1	0.74
CCN(Cc1cc2ccc(C)cc2[nH]c1=O)C(=O)c1ccncc1	i	-2	4	-6	-0.39
OC(COc1ccc(CNCc2cccnc2)cc1)CN1CCc2ccccc2C1 (centres undefined)	i	2	2	90*	-0.29
FC(F)(F)c1cccc(N2Cc3ccccc3C2)c1	i	.	6	-5	0.25
CS(=O)(=O)Nc1ccc(OCc2ccccc2)cc1	i	.	2	-5	-0.74
O=C(c1ccccc1OCc1ccccc1Br)N1CCN(c2ncccn2)CC1	i	5	9	68*	0.35
Cc1ccc2nsnc2c1NC(=O)c1cccc([N+](=O)[O-])c1	i	-2	5	-1	-0.41
O=C(CCN1CCCCC1)N/N=C/c1ccc(Br)cc1	i	-3	4	83*	0.7
CC(C)CCOc1ccc(Cl)cc1CN1CCOCC1	i	0	1	89*	-0.65
Cc1cc(C)c(C)c(OCCCOc2cccc3cccnc23)c1	i	0	2	25	0.016
COc1ccc(CN2C(=O)/C(=C/c3ccncc3)SC2=S)cc1	i	0	9	68*	0.079
O=C(OCn1ncc(Cl)c(Cl)c1=O)c1ccccc1Cl	i	.	2	101*	-3
COc1ccccc1Nc1nc(NCc2ccco2)c2ccccc2n1	i	1	.	.	-0.25
Cc1cc([N+](=O)[O-])ccc1-c1ccc(C2Nc3ccccc3C(=O)N2O)o1 (centres undefined)	i	.	1	99*	0.018
O=C(c1cc(Cl)ccc1Cl)N1CCOCC1	i	-3	4	-9	-0.62
Cc1cccc2cc(CN(Cc3ccccc3)C(=S)NCCCN(C)C)c(=O)[nH]c12	i	2	2	78*	-0.062
CNC(=S)NNC(=O)c1sccc1OCc1ccc(Cl)cc1Cl	i	2	2	-11	-0.96
O=C1c2ccccc2C2=Nc3ccccc3SC(c3ccc(Cl)cc3)C12 (centres undefined)	i	-1	4	99*	-1.7
C/C(=C\c1ccccc1)CN1CCN(Cc2ccc(C)o2)C(CCO)C1 (centres undefined)	i	0	2	83*	-0.3
COC(=O)c1c(NC(NC(=O)C(C)(C)C)C(Cl)(Cl)Cl)sc2c1CCC2 (centres undefined)	i	3	4	51*	-0.084
O=[N+]([O-])c1ccc(N2CCCCCC2)c(S(=O)(=O)N2CCCCC2)c1	i	2	2	38	-0.14
OCCC1CN(Cc2cnc(-c3ccccc3)s2)CCN1C1CCCC1 (centres undefined)	i	-1	1	80*	0.45
COC(=O)c1c(-c2ccc(C)cc2)csc1NC(=O)C1CC=CCC1C(=O)O (centres undefined)	i	.	8	-2	1.4
